Bioassay records from PubChem.
OXTR agonist: human OXTR agonists, primary screen, fluorescence, CHO-OTR cells, Fluo-8 calcium; 0.32% of 320,000 active; Fluo-8 calcium fluorescence; normalized: DMSO 0%, oxytocin 100%; activation, % at 3 µM; Oxytocin receptor (Homo sapiens), P30559;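 active = activation above the mean of all tested compounds plus 3 SD, cutoff set per screening run, cut at about 20% in these data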;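 note: peak over basal fluorescence ratio from a 100 s FLIPR kinetic read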
Target sequence (P30559 whole entry, looked up): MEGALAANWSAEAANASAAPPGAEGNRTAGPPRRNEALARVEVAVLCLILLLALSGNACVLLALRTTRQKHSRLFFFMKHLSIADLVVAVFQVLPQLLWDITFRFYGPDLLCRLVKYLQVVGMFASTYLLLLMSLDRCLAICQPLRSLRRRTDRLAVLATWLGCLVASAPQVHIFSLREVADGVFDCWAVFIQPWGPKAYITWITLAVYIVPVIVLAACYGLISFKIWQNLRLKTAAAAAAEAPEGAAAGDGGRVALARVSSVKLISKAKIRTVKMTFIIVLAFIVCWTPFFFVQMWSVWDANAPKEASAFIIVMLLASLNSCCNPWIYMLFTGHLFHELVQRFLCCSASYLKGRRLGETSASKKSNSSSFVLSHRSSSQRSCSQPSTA
TAAR1 agonist: human TAAR1 agonists, primary screen, Fluo-8 calcium fluorescence, CHO RD-HGA16 cells | vehicle wells 0%, saturating PEA agonist 100% | 0.99% of 360,000 active | activation, % at 3 µM | AID 624467, 2012;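 active = activation above the mean activation of all test compounds in the run plus 3 SD, cut at about 38% in these data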
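System: CHO RD-HGA16 cells carrying human TAAR1 plus Gα16; Incubation: 17-24 h seeding, 75 min 37 °C dye, 30 min RT; Measured by: Fluo-8 fluorescence, 5 s baseline then 140 s kinetic read; Control set: DMSO and PEA EC100; Replication: single well for each compound.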
OXTR potentiator: human OXTR potentiators, primary screen, fluorescence, CHO-OTR cells, Fluo-8 calcium; Fluo-8 calcium fluorescence, potentiator mode; 0% = oxytocin EC15, 100% = EC100; activation, % at 3 µM; 0.061% of 320,000 active; AID 2445, 2010;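 active = activation above that plate's cutoff, the mean activation of tested compounds plus 3 SD, cut at about 6.6% in these data, passing the limit was not always enough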
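Assay system: CHO-OTR cells, human receptor / Also added: oxytocin at about EC15, sub-maximal agonist stimulus / Dosing: single dose, 3.0 µM nominal final compound concentration / Incubation: 6 min pre-incubation, 100 s read / Technique: Fluo-8 calcium dye fluorescence / Read-out: % activation vs EC15 and EC100 oxytocin / Benchmarks: EC15 oxytocin low, 75 nM oxytocin high / Replicates: singlicate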
TAAR1 antag: human TAAR1 antagonists, primary screen, Fluo-8 calcium fluorescence, CHO RD-HGA16 cells; Trace amine-associated receptor 1 (Homo sapiens), Q96RJ0; antagonist; inhibition, % at 3 µM; 1.5% of 360,000 active;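 active = inhibition above a per-plate cutoff, the mean inhibition of test compounds on that plate plus 3 SD, cut at about 49% in these data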
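Assay system: RD-HGA16 CHO cells with stable hTAAR1 and Gα16 / Reagent: EC80 β-phenethylamine stimulus / Doses: 3 µM, single point / Timing: dye loading 75 min at 37 °C, then 30 min room temperature / Measured by: Fluo-8 intracellular calcium dye fluorescence, real-time kinetic reads / Controls: vehicle wells and EC80 agonist wells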
V1R ag counter: agonists of human V1a receptor, primary screen, counter-screen for OXTR agonist project, fluorescence, CHO-V1R cells; Vasopressin V1a receptor (Homo sapiens), P37288; Fluo-8 calcium fluorescence, agonist mode; 0% DMSO, 100% 3 nM vasopressin; activation, % at 3 µM; 0.25% of 320,000 active; AID 2797, 2010;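 active = activation above the mean activation of all tested compounds plus 3 SD, per screening run, cut at about 20% in these data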;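 note: signal is peak over basal fluorescence ratio across a 100 second FLIPR read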
A number is an active result; – = inactive; · = not tested or not shown. Shown are actives, neighbours in structure and some others; about 2.3% of the full set was active somewhere.

SMILES	OXTR agonist	TAAR1 agonist	OXTR potentiator	TAAR1 antag	V1R ag counter
O=[N+]([O-])c1ccc(O)c(/C=N/n2c(CO)nc3ccccc32)c1	–	–	–	–	–
Cc1cc(C)c(C#N)c(SCC(O)COc2ccc(Br)cc2)n1 (stereo not drawn)	–	–	–	56.2	–
CC(Sc1nc2ccccc2s1)C(=O)NC1CCCc2ccccc21 (stereo not drawn)	–	–	–	–	–
Nc1cc(OC(=O)c2cccs2)nn1S(=O)(=O)c1ccccc1	–	39.7	–	–	–
Cc1cccc(C)c1-n1c(C)cc(/C=N\Nc2ccc([N+](=O)[O-])cn2)c1C	–	–	–	51	–
COc1ccccc1C(=O)NCC(=O)OCC(=O)Nc1cccc(S(=O)(=O)N(C)C)c1	–	–	–	–	–
C=CCOc1ccn(C)c(=O)n1	–	–	–	–	–
CCCCN1C(=O)C(CC(=O)NCCc2ccccn2)CC(C(=O)N(C(C)C)C(C)C)=C1C (stereo not drawn)	·	41.6	·	–	·
Cc1nc(C)c(-c2ccc(SCC(=O)Nc3cccc(Cl)c3)nn2)s1	–	–	–	52	–
COc1ccc(-c2cc(-c3nnc(COC(=O)C4CC4)o3)c3ccccc3n2)cc1OC	–	–	–	52	–
Cc1cc(C)c(OCC(=O)Nc2nc3ccccc3[nH]2)c(C)c1	–	42	–	49	–
C=CCn1c(C)cc(C(=O)CSc2nc3ccccc3c(=O)[nH]2)c1C	–	–	–	67	–
CN(C)c1ccc2nc3c(=O)[nH]c(=O)nc-3n(CC(O)C(O)C(O)CO)c2c1 (stereo not drawn)	22.6	–	–	–	34.8
COCc1ccc(CN2CCC(C(=O)Nc3cccc(-c4cccc(Cl)c4)c3)CC2)o1	23	–	–	–	28
CCCCn1c(N)c(Br)c(=O)[nH]c1=O	–	–	–	–	–
CC(C)OC(=O)c1c2c(n3ccccc13)C(=O)c1ccccc1C2=O	25	40	–	–	31
O=C(/C=C/c1ccco1)Nc1cccc(NC(=O)/C=C/c2ccco2)n1	–	–	–	54	–
CN(Cc1ccccc1)C(=S)Nc1ccc2nc3n(c(=O)c2c1)CCCCC3	–	–	–	–	–
CC(/C=N/NC(=O)c1sc(N)nc1C)=C\c1ccccc1	–	40	–	–	–
Cc1ccc(SCc2c(C(=O)N/N=C/c3ccccc3)nnn2-c2nonc2N)cc1	–	–	–	–	–
CC(C)NC(=O)c1cnc(N2CCN(c3ccccn3)CC2)c2ccccc12	–	–	–	–	–
O=C1NC[C@@H](CCCCN2C[C@H](Cc3ccc(O)cc3)N(CC3CCCCC3)C(=O)C2=O)N(CCC2CCCCC2)C1=O	·	43.1	·	–	·
COc1ccc(CCNC(=O)C2CCN(S(=O)(=O)N3CCC(C)CC3)CC2)cc1OC	–	–	–	–	–
O=C(CN1CCN(Cc2ccc3c(c2)OCO3)CC1)Nc1ccc(F)cc1	–	41.4	–	–	–
O=C(CN1CCN(Cc2ccc3c(c2)OCO3)CC1)c1c[nH]c2ccccc12	–	38.1	–	–	–
SMILES	OXTR agonist	TAAR1 agonist	OXTR potentiator	TAAR1 antag	V1R ag counter
COC(=O)c1ccccc1NC(=S)NC(=O)COc1ccccc1	–	–	–	–	–
CC(=O)Nc1ccc(Sc2ccc([N+](=O)[O-])o2)cc1	·	–	·	–	·
O=C(CC1CC2CCC1C2)N1CCN(S(=O)(=O)c2ccccc2C(F)(F)F)CC1 (stereo not drawn)	–	–	–	–	–
COc1ccc(-c2cc(C(F)(F)F)n3nc(C(=O)Nc4c(C)n(C)n(-c5ccccc5)c4=O)cc3n2)cc1	·	–	·	–	·
COc1ccc(C(=O)c2c(-c3ccc(OC)cc3)oc3ccc(-c4cc(OC)c(OC)c(OC)c4)cc23)cc1	–	–	–	–	–
CCCC(=O)Nc1ccc(-c2csc(N/N=C\c3ccncc3)n2)cc1	–	–	–	60.4	–
Cc1cc(C)c(C)c(S(=O)(=O)N2CCC(C(=O)OCC(=O)N3c4ccccc4NC(=O)C3(C)C)CC2)c1C	–	–	–	49	–
CCCC(C(=O)Nc1ccc(S(=O)(=O)N2CCCC2)cc1)c1ccccc1 (stereo not drawn)	–	41	–	–	–
O=C(COC(=O)c1c2c(nc3ccccc13)/C(=C\c1cccs1)CCC2)Nc1ccccc1	–	–	–	–	–
O=c1[nH]c2ccc(Cl)cc2c(-c2ccccc2)c1SC(=S)N1CCOCC1	–	–	–	55.8	–
O=C1N[C@H](Cc2ccccc2)COC(=O)[C@H](Cc2ccc(F)cc2)CC/C=C/C[C@@H]1CC(=O)N(CCO)Cc1ccccc1	–	44	–	64	–
CCN(CC)C(=O)C1c2ccccc2Oc2ccccc21	48	–	–	–	64
CCc1ccc(N(C(=O)CNC(=O)c2ccco2)C(C(=O)NCC2CCCO2)c2ccccc2)cc1 (stereo not drawn)	–	–	–	–	–
CC(Oc1ccc(Cl)cc1Cl)c1nc(-c2ccc(NC(=O)c3ccncc3)cc2)no1 (stereo not drawn)	–	–	–	–	–
COc1ccc([C@H]2CC(=O)C=C(c3cccc4c3sc3ccccc34)C2)cc1OC	–	–	–	–	–
O=C(N/N=C/c1cccnc1)c1ccc(NC(=O)c2ccccc2Cl)cc1	–	–	–	50	–
COc1cc(C(=O)NC(=S)NNC(=O)c2ccc3c(c2)OCO3)cc(OC)c1OC	–	52	–	–	–
Cc1ccc(CNc2nc(NCc3ccccc3)nc3ccsc23)c(C)c1	·	–	·	54.4	·
COc1cccc(NC(=O)CNC(C)CCC(C)C)c1 (stereo not drawn)	–	38	–	–	–
O=C(c1ccccc1NS(=O)(=O)c1ccccc1[N+](=O)[O-])N1CCCC1	–	–	–	–	–
FC(F)(F)c1nc(-c2cccs2)ncc1-c1nnnn1-c1ccc(Cl)cc1	–	–	–	58.7	–
COc1ccc(C(CC(=O)O)c2ccc3c(c2)OCO3)cc1 (stereo not drawn)	–	–	–	–	–
Cc1ccc(S(=O)(=O)NNC(=S)NCCc2ccccc2)cc1	–	–	–	–	–
CCNc1c2c3c(cccc3n(C)c1=O)C(=O)c1ccccc1-2	139.8	·	–	·	181.2
O=C1N[C@@H](Cc2c[nH]c3ccccc23)COC(=O)[C@@H](Cc2ccc(F)cc2)C/C=C\C[C@H]1CC(=O)N(CCO)Cc1ccccc1	–	–	–	55	–
SMILES	OXTR agonist	TAAR1 agonist	OXTR potentiator	TAAR1 antag	V1R ag counter
O=c1nccc(N/N=C/c2cccc(O)c2)[nH]1	–	39.9	–	–	–
COC(=O)c1ccc(NC(=O)CN2CCN(c3ccccn3)CC2)cc1	–	–	–	–	–
Cc1ccccc1OCC(=O)N/N=C/c1cccc(Oc2ccc([N+](=O)[O-])cc2[N+](=O)[O-])c1	–	–	–	–	–
Cc1nc2c(c(=O)c3ccccc3n2C)c(=O)n1-c1ccccc1	–	–	–	–	–
COc1ccc(N2CCN(C(=O)c3ccc(CS(=O)(=O)c4ccc(Br)cc4)o3)CC2)cc1	–	–	–	–	–
COc1cccc(Nc2nnc(SCC(=O)Nc3sccc3C(N)=O)s2)c1	–	–	–	68	–
O=C1OC[C@@H]2CCCN2C(=O)[C@@H](CC(=O)N(CCO)Cc2ccccc2)C/C=C\C[C@@H]1Cc1ccc(F)cc1	–	–	–	54	–
N#CC1=C(N)NC(SCc2ccc(F)cc2)=C(C#N)C12CCCCC2	–	–	–	54	–
COc1cc(CCC(=O)Nc2ccc(C)c(S(=O)(=O)N3CCCCCC3)c2)cc(OC)c1OC	–	–	–	50	–
